# Results taken from ChEMBL document CHEMBL1141541, “The discovery of (R)-2-(sec-butylamino)-N-(2-methyl-5-(methylcarbamoyl)phenyl) thiazole-5-carboxamide (BMS-640994)-A potent and efficacious p38alpha MAP kinase inhibitor” (Bioorg Med Chem Lett, 2008).
# Active and inactive are the calls of the source. The calls are words filed in the database; no cut-off is given here.
# How the values were obtained:
# PBMC [1] = assay: Inhibition of LPS-induced TNFalpha biosynthesis in human PBMC; assay type: functional, cell-based
# In short: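 PBMCs isolated from human whole blood by Ficoll–Hypaque density gradient centrifugation, resuspended at 5 · 10⁶/mL in RPMI with 10% fetal bovine serum. Cells preincubated with compound (0.2% DMSO) 5 min at RT, then LPS added (200 ng/mL stock), 6 h at 37 °C. Medium TNFα measured by ELISA; IC₅₀ from linear regression. Duplicate typical.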
# [2] = molecular target: Tyrosine-protein kinase Lck (Homo sapiens, UniProt P06239); assay: Inhibition of Lck
# Mus musculus [3] = assay: Inhibition of LPS-induced TNFalpha production in mouse at 5 mg/kg, po administered 24 hrs before LPS challenge relative to control; assay type: functional, organism-based; set-up: dose 5 mg/kg
# In short: (§1)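 Mice given 5 mg/kg orally, then LPS challenge after a 4 h or 24 h pre-dosing interval. Circulating TNFα reduction reported as percent versus vehicle, mean ± SD, n = 8 animals; Student's t-test.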
# [4] = molecular target: Mitogen-activated protein kinase 14 (Homo sapiens, UniProt Q16539)
# Mus musculus [5] = assay: Inhibition of LPS-induced TNFalpha production in mouse at 5 mg/kg, po administered 4 hrs before LPS challenge relative to control; assay type: functional; in short: as §1
# Serum = assay: Drug level in LPS challenged mouse serum at 5 mg/kg, po; assay type: ADME, organism-based; set-up: dose 5 mg/kg, route oral; conditions: in vivo, read-out: Drug uptake
# In short: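 Serum drug concentration in mice measured in the LPS challenge study after 5 mg/kg oral dosing, 4 h or 24 h pre-dosing interval.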
# [6] = Cmax in rat at 10 mg/kg, po; assay type: ADME, organism-based; set-up: dose 10 mg/kg, route oral; conditions: in vivo
# In short: (§2)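 Rat pharmacokinetics: iv dose 1 mg/kg and po dose 10 mg/kg, vehicle PEG300, n = 3 animals.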
# [7] = AUC (0 to 24hrs) in rat at 10 mg/kg, po; assay type: ADME, organism-based; set-up: time < 24 hr, dose 10 mg/kg, route oral; conditions: plasma
# [8] = Drug level in rat at 10 mg/kg, po after 24 hrs; assay type: ADME, organism-based; set-up: dose 10 mg/kg, route oral; conditions: in vivo, read-out: Drug uptake; in short: as §2
# [9] = Oral bioavailability in rat at 10 mg/kg; assay type: ADME, organism-based; conditions: in vivo; in short: as §2
# Rattus norvegicus [10] = assay: Inhibition of disease progression in rat adjuvant-induced arthritis model assessed as paw swelling at 1 mg/kg, po qd; assay type: functional, organism-based; set-up: dose 1 mg/kg
# In short: (§3)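 Rat adjuvant-induced arthritis, compound given orally once daily; disease progression read as paw swelling over study days 10–21 versus vehicle; Student's t-test.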
# Rattus norvegicus [11] = assay: Inhibition of disease progression in rat adjuvant-induced arthritis model assessed as paw swelling at 3 mg/kg, po qd; assay type: functional, organism-based; set-up: dose 3 mg/kg; in short: as §3
# Rattus norvegicus [12] = assay: Inhibition of disease progression in rat adjuvant-induced arthritis model assessed as paw swelling at 0.3 mg/kg, po qd; assay type: functional; in short: as §3
# [13] = Drug level in rat serum at 1 mg/kg after 18 hrs; assay type: ADME, organism-based; set-up: dose 1 mg/kg; conditions: read-out: Drug uptake
# In short: (§4)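 Terminal serum concentrations in adjuvant-arthritis rats taken 18 h after the final once-daily oral dose.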
# [14] = Drug level in rat serum at 3 mg/kg after 18 hrs; assay type: ADME, organism-based; set-up: dose 3 mg/kg; conditions: read-out: Drug uptake; in short: as §4
# Rattus norvegicus [15] = organism: Rattus norvegicus; assay: Inhibition of LPS-induced TNFalpha production in Lewis rat by ELISA; assay type: functional
# In short: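 Rats dosed orally; two hours later LPS (10 µg, E. coli […]) in 1 mL PBS given IP. Dose–response used to derive oral ED₅₀.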
# PBMC [16] = assay: Inhibition of LPS-induced IL1-beta production in human PBMC; assay type: functional, cell-based
# Blood [17] = assay: Inhibition of LPS-induced TNFalpha production in human whole blood; assay type: functional, tissue-based
# Blood [18] = assay: Inhibition of LPS-induced IL1-beta production in human whole blood; assay type: functional, tissue-based
# Liver microsomes [19] = assay: Metabolic stability in human liver microsomes; assay type: ADME, Microsome
# Liver microsomes [20] = assay: Metabolic stability in rat liver microsomes; assay type: ADME, Microsome
# Liver = assay: Metabolic stability in mouse liver microsomes; assay type: ADME, Microsome
# Cytochrome P450 1A2 = molecular target: T1, Cytochrome P450 1A2 (Homo sapiens, UniProt P05177); assay: Inhibition of CYP1A2; assay type: ADME
# T1 sequence (P05177 whole entry): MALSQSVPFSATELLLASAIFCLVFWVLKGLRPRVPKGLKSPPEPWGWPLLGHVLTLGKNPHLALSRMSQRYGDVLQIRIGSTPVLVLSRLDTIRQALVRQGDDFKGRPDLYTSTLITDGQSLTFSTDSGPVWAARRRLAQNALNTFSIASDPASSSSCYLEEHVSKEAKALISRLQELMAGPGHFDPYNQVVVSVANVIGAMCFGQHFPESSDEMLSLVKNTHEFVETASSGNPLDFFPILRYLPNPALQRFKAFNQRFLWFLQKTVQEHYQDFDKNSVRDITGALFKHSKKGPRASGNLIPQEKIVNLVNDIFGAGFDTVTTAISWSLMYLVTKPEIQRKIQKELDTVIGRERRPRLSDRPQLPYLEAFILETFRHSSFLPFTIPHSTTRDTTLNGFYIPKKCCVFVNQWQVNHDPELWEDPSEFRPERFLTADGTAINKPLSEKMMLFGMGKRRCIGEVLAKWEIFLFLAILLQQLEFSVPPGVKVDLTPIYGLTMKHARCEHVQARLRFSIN
# Cytochrome P450 2C9 = Cytochrome P450 2C9 (Homo sapiens, UniProt P11712); assay: Inhibition of CYP2C9; assay type: ADME
# Cytochrome P450 2C19 = Cytochrome P450 2C19 (Homo sapiens, UniProt P33261); assay: Inhibition of CYP2C19; assay type: ADME
# Cytochrome P450 2D6 = Cytochrome P450 2D6 (Homo sapiens, UniProt P10635); assay: Inhibition of CYP2D6; assay type: ADME
# Cytochrome P450 3A4 = Cytochrome P450 3A4 (Homo sapiens, UniProt P08684); assay: Inhibition of CYP3A4; assay type: ADME
# hERG (KCNH2) = hERG (KCNH2) (Homo sapiens, UniProt Q12809); assay: Inhibition of human ERG at 30 uM by patch clamp assay
# [21] = Protein binding in human; assay type: ADME, organism-based; conditions: in vivo, read-out: PB (converted)
# [22] = Permeability across human Caco-2 cells; assay type: ADME, cell-based; conditions: read-out: permeability
# [23] = Aqueous solubility at pH 6.5; assay type: physicochemical; conditions: buffer
# [24] = Half life in rat at 1 mg/kg, iv; assay type: ADME, organism-based; set-up: dose 1 mg/kg, route intravenous; conditions: in vivo; in short: as §2
# [25] = Clearance in rat at 1 mg/kg, iv; assay type: ADME, organism-based; set-up: dose 1 mg/kg, route intravenous; conditions: in vivo; in short: as §2
# [26] = Volume of distribution at steady state in rat at 1 mg/kg, iv; assay type: ADME, organism-based; set-up: dose 1 mg/kg, route intravenous; conditions: in vivo, read-out: Vdss; in short: as §2
# Mus musculus [27] = assay: Inhibition of LPS-induced TNFalpha production in mouse at 5 mg/kg, po administered 24 hrs before LPS challenge relative to control
# Sequence of Tyrosine-protein kinase Lck (P06239 whole entry): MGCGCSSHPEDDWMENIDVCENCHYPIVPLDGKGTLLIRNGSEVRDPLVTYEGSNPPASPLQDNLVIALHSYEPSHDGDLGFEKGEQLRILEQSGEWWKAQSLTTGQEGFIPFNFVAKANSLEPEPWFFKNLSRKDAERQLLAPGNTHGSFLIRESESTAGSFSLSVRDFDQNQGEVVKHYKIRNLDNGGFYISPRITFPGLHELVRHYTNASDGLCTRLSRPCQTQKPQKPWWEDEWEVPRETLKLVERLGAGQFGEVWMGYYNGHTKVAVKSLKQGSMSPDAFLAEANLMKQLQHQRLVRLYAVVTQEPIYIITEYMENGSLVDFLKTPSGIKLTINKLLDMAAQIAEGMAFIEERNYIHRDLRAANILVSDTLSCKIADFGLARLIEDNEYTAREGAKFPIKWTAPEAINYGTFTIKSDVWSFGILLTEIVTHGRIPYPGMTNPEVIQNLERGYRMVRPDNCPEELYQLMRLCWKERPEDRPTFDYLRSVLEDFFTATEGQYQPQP
# Sequence of Mitogen-activated protein kinase 14 (Q16539 whole entry): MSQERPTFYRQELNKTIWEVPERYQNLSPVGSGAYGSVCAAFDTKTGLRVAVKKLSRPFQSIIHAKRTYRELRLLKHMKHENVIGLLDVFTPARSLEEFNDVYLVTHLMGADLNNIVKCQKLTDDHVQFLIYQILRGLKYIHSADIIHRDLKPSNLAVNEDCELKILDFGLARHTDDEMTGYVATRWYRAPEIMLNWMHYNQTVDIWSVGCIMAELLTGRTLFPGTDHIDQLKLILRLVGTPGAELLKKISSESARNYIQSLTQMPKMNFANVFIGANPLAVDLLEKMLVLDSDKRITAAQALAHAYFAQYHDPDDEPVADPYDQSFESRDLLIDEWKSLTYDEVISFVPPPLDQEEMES
# Sequence of Cytochrome P450 2C19 (P33261 whole entry): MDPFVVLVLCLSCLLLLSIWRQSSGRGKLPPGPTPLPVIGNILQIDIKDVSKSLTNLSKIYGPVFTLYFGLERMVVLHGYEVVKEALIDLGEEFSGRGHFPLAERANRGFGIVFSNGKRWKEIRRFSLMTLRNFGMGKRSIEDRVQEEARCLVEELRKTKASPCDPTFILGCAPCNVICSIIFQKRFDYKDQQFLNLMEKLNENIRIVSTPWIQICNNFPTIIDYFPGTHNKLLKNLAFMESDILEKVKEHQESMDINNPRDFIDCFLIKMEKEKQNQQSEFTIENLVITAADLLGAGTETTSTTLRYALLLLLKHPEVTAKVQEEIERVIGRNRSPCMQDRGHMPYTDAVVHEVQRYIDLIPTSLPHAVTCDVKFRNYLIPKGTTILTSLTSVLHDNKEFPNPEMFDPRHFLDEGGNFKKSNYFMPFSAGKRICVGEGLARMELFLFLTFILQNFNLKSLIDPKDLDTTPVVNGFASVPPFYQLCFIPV
# Sequence of Cytochrome P450 2C9 (P11712 whole entry): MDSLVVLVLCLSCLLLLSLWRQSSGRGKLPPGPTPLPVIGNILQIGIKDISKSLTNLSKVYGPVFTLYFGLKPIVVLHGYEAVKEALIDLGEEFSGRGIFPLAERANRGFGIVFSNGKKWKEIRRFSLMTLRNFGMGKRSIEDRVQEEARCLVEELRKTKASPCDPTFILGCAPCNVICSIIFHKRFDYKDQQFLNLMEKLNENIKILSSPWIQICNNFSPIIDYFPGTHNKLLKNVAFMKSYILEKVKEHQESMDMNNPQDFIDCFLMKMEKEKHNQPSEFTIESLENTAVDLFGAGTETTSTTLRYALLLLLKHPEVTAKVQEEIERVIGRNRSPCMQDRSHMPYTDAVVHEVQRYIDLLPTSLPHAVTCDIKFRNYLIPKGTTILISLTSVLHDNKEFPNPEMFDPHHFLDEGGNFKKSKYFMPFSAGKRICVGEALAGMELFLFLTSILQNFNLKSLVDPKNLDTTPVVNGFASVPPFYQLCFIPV
# Sequence of Cytochrome P450 3A4 (P08684 whole entry): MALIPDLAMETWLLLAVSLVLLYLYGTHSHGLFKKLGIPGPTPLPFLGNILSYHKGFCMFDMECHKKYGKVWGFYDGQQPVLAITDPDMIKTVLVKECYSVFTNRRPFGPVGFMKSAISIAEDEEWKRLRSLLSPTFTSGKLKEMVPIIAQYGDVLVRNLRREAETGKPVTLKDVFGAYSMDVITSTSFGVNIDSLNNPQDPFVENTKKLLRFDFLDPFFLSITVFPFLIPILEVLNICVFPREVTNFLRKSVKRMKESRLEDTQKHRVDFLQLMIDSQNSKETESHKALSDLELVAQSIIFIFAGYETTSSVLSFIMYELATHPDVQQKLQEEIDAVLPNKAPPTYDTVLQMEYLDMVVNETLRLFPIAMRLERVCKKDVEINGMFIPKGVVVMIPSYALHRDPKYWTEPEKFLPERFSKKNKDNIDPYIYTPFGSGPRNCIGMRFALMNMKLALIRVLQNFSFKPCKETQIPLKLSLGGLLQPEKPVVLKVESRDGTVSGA
# Sequence of Cytochrome P450 2D6 (P10635 whole entry): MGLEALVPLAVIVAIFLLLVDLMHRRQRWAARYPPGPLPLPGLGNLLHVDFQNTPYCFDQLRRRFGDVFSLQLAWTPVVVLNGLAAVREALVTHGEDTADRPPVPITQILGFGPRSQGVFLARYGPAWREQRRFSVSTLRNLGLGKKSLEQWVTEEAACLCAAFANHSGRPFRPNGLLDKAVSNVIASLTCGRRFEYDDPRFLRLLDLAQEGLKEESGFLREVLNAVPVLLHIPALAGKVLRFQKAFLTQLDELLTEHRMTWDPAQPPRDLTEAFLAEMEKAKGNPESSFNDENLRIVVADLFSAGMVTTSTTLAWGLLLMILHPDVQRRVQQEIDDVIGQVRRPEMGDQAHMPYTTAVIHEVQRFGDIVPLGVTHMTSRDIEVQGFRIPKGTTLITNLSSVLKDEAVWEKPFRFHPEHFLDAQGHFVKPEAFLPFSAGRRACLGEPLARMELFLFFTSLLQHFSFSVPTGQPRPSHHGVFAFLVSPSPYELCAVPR
# Sequence of hERG (KCNH2) (Q12809 whole entry): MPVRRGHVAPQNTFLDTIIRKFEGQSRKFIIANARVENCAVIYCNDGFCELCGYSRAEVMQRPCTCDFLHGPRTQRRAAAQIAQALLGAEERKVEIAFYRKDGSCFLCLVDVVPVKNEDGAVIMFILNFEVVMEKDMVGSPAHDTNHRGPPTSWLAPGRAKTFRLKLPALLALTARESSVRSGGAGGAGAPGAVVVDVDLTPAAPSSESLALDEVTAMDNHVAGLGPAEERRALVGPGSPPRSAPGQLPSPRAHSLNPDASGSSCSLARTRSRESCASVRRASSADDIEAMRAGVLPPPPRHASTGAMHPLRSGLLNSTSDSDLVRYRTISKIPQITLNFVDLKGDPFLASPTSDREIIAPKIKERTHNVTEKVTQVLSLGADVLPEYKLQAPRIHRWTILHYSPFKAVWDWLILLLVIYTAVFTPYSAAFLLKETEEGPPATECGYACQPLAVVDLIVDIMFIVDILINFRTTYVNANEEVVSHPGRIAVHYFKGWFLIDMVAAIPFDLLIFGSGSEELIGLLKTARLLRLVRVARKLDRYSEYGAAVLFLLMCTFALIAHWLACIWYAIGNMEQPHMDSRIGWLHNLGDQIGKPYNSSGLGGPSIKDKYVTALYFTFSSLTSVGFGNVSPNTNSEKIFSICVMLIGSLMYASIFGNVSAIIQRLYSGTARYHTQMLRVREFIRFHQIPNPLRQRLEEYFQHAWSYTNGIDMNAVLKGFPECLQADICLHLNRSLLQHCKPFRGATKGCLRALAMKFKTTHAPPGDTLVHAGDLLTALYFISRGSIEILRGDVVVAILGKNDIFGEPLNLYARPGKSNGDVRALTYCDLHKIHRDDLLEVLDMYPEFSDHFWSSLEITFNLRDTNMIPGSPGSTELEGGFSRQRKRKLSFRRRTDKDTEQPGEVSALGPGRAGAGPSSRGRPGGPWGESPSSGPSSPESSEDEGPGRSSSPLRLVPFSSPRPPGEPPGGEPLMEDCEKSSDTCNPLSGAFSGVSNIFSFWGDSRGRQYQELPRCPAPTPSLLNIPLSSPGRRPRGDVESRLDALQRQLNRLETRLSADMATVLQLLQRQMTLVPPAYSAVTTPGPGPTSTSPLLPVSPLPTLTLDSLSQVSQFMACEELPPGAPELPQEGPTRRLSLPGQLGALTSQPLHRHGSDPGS
compound,measurement,setting,value
CCCNc1ncc(C(=O)Nc2cc(C(=O)NCC)ccc2C)s1,IC50,PBMC [1],2.7 nM
same,IC50,[2],1900 nM
same,Activity,Mus musculus [3],inactive
same,IC50,[4],2 nM
Cc1cccc(Cl)c1NC(=O)c1cnc(NC2CCC2)s1,IC50,[2],3310 nM
same,IC50,[4],36 nM
Cc1ccc(C(=O)Nc2ccnn2C)cc1NC(=O)c1cnc(NC(C)C)s1,IC50,PBMC [1],6.4 nM
same,IC50,[2],5800 nM
same,IC50,[4],5.4 nM
CCNc1ncc(C(=O)Nc2c(C)cccc2Cl)s1,IC50,[4],140 nM
CCNC(=O)c1ccc(C)c(NC(=O)c2sc(NCC)nc2C)c1,IC50,[4],330 nM
CCNC(=O)c1ccc(C)c(N2Cc3nc(NC(C)C)sc3C2=O)c1,IC50,PBMC [1],> 250 nM
same,IC50,[4],34 nM
CCCNc1ncc(C(=O)Nc2cc(C(=O)NC)ccc2C)s1,IC50,PBMC [1],42 nM
same,IC50,[2],4800 nM
same,IC50,[4],4.5 nM
Cc1ccc(C(N)=O)cc1NC(=O)c1cnc(NC(C)C)s1,IC50,PBMC [1],35 nM
same,IC50,[2],> 50000 nM
same,IC50,[4],3.2 nM
Cc1cccc(Cl)c1NC(=O)c1cnc(NC(C)C)s1,IC50,PBMC [1],160 nM
same,IC50,[4],13 nM
Cc1cccc(Cl)c1NC(=O)c1cnc(NC2CC2)s1,IC50,PBMC [1],1500 nM
same,IC50,[2],140 nM
same,IC50,[4],39 nM
CCCNc1nc2c(s1)C(=O)N(c1cc(C(=O)NCC)ccc1C)C2,IC50,[4],160 nM
CCCNc1ncc(C(=O)Nc2cc(C(N)=O)ccc2C)s1,IC50,PBMC [1],23 nM
same,IC50,[4],4.1 nM
CCCNc1ncc(C(=O)Nc2c(C)cccc2Cl)s1,IC50,PBMC [1],> 2000 nM
same,IC50,[4],28 nM
CCNC(=O)c1ccc(C)c(NC(=O)c2cnc(NC(C)C)s2)c1,IC50,PBMC [1],11 nM
same,IC50,[2],> 50000 nM
same,inhibition in vivo at 5 mg/kg,Mus musculus [5],68%
same,concentration,Serum,330 nM
same,IC50,[4],3.4 nM
CC[C@@H](C)Nc1ncc(C(=O)Nc2cc(C(=O)NC)ccc2C)s1,Cmax,[6],8700 nM
same,AUC(0-t) at 24 h,[7],25 µM·h
same,concentration at 24 h,[8],7.6 nM
same,bioavailability,[9],75%
same,Activity,Rattus norvegicus [10],Active
same,Activity,Rattus norvegicus [11],Active
same,inhibition in vivo at 0.3 mg/kg,Rattus norvegicus [12],46%
same,concentration at 18 h,[13],8.1 nM
same,concentration at 18 h,[14],16 nM
same,IC50,PBMC [1],2.9 nM
same,IC50,[2],22000 nM
same,ED50,Rattus norvegicus [15],2 mg/kg
same,IC50,PBMC [16],99 nM
same,IC50,Blood [17],54 nM
same,IC50,Blood [18],600 nM
same,Stability,Liver microsomes [19],0 nmol/min/mg
same,Stability,Liver microsomes [20],0 nmol/min/mg
same,Stability,Liver,0 nmol/min/mg
same,Activity,Cytochrome P450 1A2,> 40 µM
same,Activity,Cytochrome P450 2C9,> 40 µM
same,Activity,Cytochrome P450 2C19,> 40 µM
same,Activity,Cytochrome P450 2D6,> 40 µM
same,Activity,Cytochrome P450 3A4,> 40 µM
same,inhibition at 30 µM,hERG (KCNH2),7%
same,fraction unbound,[21],0.18
same,Papp,[22],8.3 ×10⁻⁶ cm/s
same,solubility,[23],22 µg/mL
same,half-life,[24],1.8 h
same,clearance,[25],14.1 mL/min/kg
same,Vd,[26],1.8 L/kg
same,inhibition in vivo at 5 mg/kg,Mus musculus [27],46%
CCCNc1nc(C)c(C(=O)Nc2cc(C(=O)NCC)ccc2C)s1,IC50,[4],130 nM
Cc1cccc(Cl)c1NC(=O)c1cnc(Nc2ccccc2)s1,IC50,[4],62 nM
CCCNc1nc2c(s1)C(=O)N(c1cc(C(=O)NC)ccc1C)C2,IC50,[4],270 nM
CC[C@H](C)Nc1ncc(C(=O)Nc2cc(C(=O)NC)ccc2C)s1,IC50,PBMC [1],4.1 nM
same,IC50,[2],> 50000 nM
same,inhibition in vivo at 5 mg/kg,Mus musculus [5],69%
same,concentration,Serum,250 nM
CNC(=O)c1ccc(C)c(NC(=O)c2cnc(NC(C)C)s2)c1,IC50,PBMC [1],8.7 nM
same,IC50,[2],> 50000 nM
same,inhibition in vivo at 5 mg/kg,Mus musculus [5],62%
same,Activity,Mus musculus [3],inactive
same,concentration,Serum,400 nM
same,IC50,[4],3.5 nM
CNC(=O)c1ccc(C)c(N2Cc3nc(NC4CCCC4)sc3C2=O)c1,IC50,[4],110 nM
CNC(=O)c1ccc(C)c(NC(=O)c2cnc(NCCOC)s2)c1,IC50,PBMC [1],> 250 nM
same,IC50,[4],22 nM
Cc1ccc(C(=O)Nc2ccn[nH]2)cc1NC(=O)c1cnc(NC(C)C)s1,IC50,PBMC [1],7.9 nM
same,IC50,[4],4.2 nM
CNC(=O)c1ccc(C)c(N2Cc3nc(NC(C)C)sc3C2=O)c1,IC50,[4],110 nM
Cc1ccc(C(=O)Nc2ccon2)cc1NC(=O)c1cnc(NC(C)C)s1,IC50,PBMC [1],1 nM
